Data taken from ChEMBL document CHEMBL5154790 (J Med Chem, 2022).
Activity calls are given as the source filed them. No cut-off for these calls is given here.

How the values were obtained:
[1] = tested on: Mus musculus; experiment: Antialzheimer activity against SAMP8 mouse assessed as reduction in tau phosphorylation ar Ser396 residue at 2 mg/kg, po measured after 4 weeks by Western blot analysis; type: functional, organism-based
Method in brief: (§1)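 SAMP8 mice received oral dosing daily for 4 weeks at 2 mg kg⁻¹ day⁻¹, with vehicle-treated SAMP8 mice as controls. Hippocampal protein levels were expressed relative to the SAMP8 control group, set to 100%; for tau this is the p-Tau (Ser396 and Ser404) ratio. Values are mean ± SEM, tested against control.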

[2] = tested on: Mus musculus; experiment: Antineuroinflammatory activity in SAMP8 mouse assessed as decrease in NFkappaB protein expression hippocampus tissue at 2 mg/kg, po measured after 4 weeks by Western blot analysis; type: functional, organism-based; method in brief: as §1
[3] = tested on: Mus musculus; experiment: Antineuroinflammatory activity in SAMP8 mouse assessed as decrease in IL-6 gene expression hippocampus tissue at 2 mg/kg, po measured after 4 weeks by RT-PCR analysis; type: functional, organism-based
Method in brief: (§2)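 Hippocampal gene expression was measured by real-time PCR in SAMP8 mice after daily oral treatment for 4 weeks (2 mg kg⁻¹ day⁻¹), compared with vehicle-treated SAMP8 controls. Values are mean ± SEM.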

[4] = Cytotoxicity against human SH-SY5Y cells assessed as reduction in cell viability incubated for 24 hrs by propidium iodide staining based fluorescence analysis; type: toxicity; details: read-out: LD50
[5] = tested on: Mus musculus; experiment: Cognitive enhancement effect […] of SAMP8 mouse assessed as increase in novelty discrimination index at 2 mg/kg, po administered 4 weeks by Novel object recognition test; type: functional, organism-based
Method in brief: (§3)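 SAMP8 mice were dosed orally once daily for 4 weeks at 2 mg kg⁻¹ day⁻¹; controls received vehicle. In the novel object recognition test, a familiarization phase preceded testing for short-term and long-term working memory. The discrimination index scores the ability to distinguish a known from a new object. Values are mean ± SEM.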

[6] = tested on: Mus musculus; experiment: Antineuroinflammatory activity in SAMP8 mouse assessed as decrease in IL-1beta gene expression hippocampus tissue at 2 mg/kg, po measured after 4 weeks by RT-PCR analysis; type: functional, organism-based; method in brief: as §2
[7] = tested on: Mus musculus; experiment: Cognitive enhancing effect in SAMP8 mouse assessed as improvement of short term memory by measuring discrimination index at 2 mg/kg, po administered for 4 weeks by novel object recognition test; type: functional, organism-based; method in brief: as §3
[8] = tested on: Mus musculus; experiment: Cognitive enhancing effect in SAMP8 mouse assessed as improvement of long term memory by measuring increased discrimination index at 2 mg/kg, po administered for 4 weeks by novel object recognition test; type: functional, organism-based; method in brief: as §3
[9] = tested on: Mus musculus; experiment: Antineuroinflammatory activity in SAMP8 mouse assessed as increase in synaptophysin expression in hippocampus tissue at 2 mg/kg, po measured after 4 weeks by Western blot analysis; type: functional, organism-based; method in brief: as §1
[10] = tested on: Mus musculus; experiment: Antialzheimer activity against SAMP8 mouse assessed as decrease in hippocampal sAPPbeta levels at 2 mg/kg, po measured after 4 weeks by Western blot analysis; type: functional, organism-based; method in brief: as §1
[11] = tested on: Mus musculus; experiment: Antialzheimer activity against SAMP8 mouse assessed as increase in hippocampal sAPPalpha levels at 2 mg/kg, po measured after 4 weeks by Western blot analysis; type: functional, organism-based; method in brief: as §1
[12] = tested on: Mus musculus; experiment: Antineuroinflammatory activity in SAMP8 mouse assessed as decrease in Gfap gene expression hippocampus tissue at 2 mg/kg, po measured after 4 weeks by RT-PCR analysis; type: functional, organism-based; method in brief: as §2
[13] = biological target: Cholinesterase (Homo sapiens) (UniProt P06276); experiment: Inhibition of human recombinant BChE at 100 uM using butyrylthiocholine iodide as substrate preincubated for 20 mins followed by substrate addition and measured every 240 sec by Ellman's method relative to control
Sequence of Cholinesterase (Homo sapiens) (P06276 whole entry): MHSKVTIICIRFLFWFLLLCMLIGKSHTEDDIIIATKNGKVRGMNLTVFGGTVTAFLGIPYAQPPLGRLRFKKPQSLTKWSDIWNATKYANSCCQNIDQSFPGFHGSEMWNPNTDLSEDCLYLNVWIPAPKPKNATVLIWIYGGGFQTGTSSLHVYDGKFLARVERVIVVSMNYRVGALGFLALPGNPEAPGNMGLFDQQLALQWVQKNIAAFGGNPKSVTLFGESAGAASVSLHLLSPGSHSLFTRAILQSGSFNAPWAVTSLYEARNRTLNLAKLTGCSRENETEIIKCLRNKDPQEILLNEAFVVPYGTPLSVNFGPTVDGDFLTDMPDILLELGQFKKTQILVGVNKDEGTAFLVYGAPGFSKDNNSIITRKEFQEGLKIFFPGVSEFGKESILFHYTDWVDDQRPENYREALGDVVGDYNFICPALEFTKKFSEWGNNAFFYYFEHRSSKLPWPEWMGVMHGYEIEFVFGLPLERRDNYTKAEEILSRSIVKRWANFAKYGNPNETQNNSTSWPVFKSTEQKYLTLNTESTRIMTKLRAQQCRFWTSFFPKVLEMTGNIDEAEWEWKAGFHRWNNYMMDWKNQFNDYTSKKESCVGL

## O=C(Nc1ccc(OC(F)(F)F)cc1)NC1CCN(C(=O)CCCCNc2c3c(nc4cc(Cl)ccc24)CCCC3)CC1
[1]
  Activity: Active
[2]
  Activity: Active
[3]
  Activity: Active
[4]
  CC50 at 24 h: > 100 µM
[5]
  Activity: Active
[6]
  Activity: Active
[7]
  Activity: Active
[8]
  Activity: Active
[9]
  Activity: Active
[10]
  Activity: Active
[11]
  Activity: Active
[12]
  Activity: Active

## O=C(Nc1ccc(OC(F)(F)F)cc1)NC1CCN(C(=O)CCNc2c3c(nc4cc(Cl)ccc24)CCCC3)CC1
[4]
  CC50 at 24 h: 92.8 µM

## CC(=O)N1CCC(NC(=O)Nc2ccc(OC(F)(F)F)cc2)CC1
[13]
  inhibition: < 10%

## CC1=C[C@@H]2Cc3nc4cc(Cl)ccc4c(NCCCCC(=O)N4CCC(NC(=O)Nc5ccc(OC(F)(F)F)cc5)CC4)c3[C@H](C1)C2
[4]
  CC50 at 24 h: > 100 µM

## O=C(Nc1ccc(OC(F)(F)F)cc1)NC1CCN(C(=O)CCCNc2c3c(nc4cc(Cl)ccc24)CCCC3)CC1
[4]
  CC50 at 24 h: > 100 µM
